The EternaBench riboswitch data

Tested on: MS2 coat protein
Test: apparent Kd, MS2 coat protein; higher = weaker binding; RNA-MaP array; tryptophan 2.4 mM where present
Procedure, shortened: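 Green signal was scaled to red-channel RNA signal and control-cluster median Fmax, and the apparent Kd was taken as the median of filtered per-cluster binding-curve fits. The binding series used SNAP-549-labelled MS2 coat protein from 0.7 or 1.5 nM, doubling to 3 µM, on designs transcribed by stalled E. coli RNA polymerase on Illumina sequencing-chip clusters. Each series ran without and then with constant ligand in 100 mM Tris-HCl pH 7.5, 80 mM KCl, 4 mM MgCl2, BSA, DTT, yeast tRNA and Tween-20.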

[1] = designed as: OFF switch for tryptophan, no ligand
[2] = ligand present: tryptophan, designed as: OFF switch for tryptophan
[3] = designed as: ON switch for tryptophan, no ligand
[4] = ligand present: tryptophan, designed as: ON switch for tryptophan

AGCACUGUGACGGCCGCCACUACAUAACAUGGGUGGUCAGGUUCAUUACAUGAGGAUCACCCAUGUAGGACCGGGUCUCAGUGCA
apparent Kd [1]: 10.1 nM
apparent Kd [2]: 8.35 nM

GAUAUACGUGCGGCCGCCACUGAGUGGCGGGCGUGUCGAGUUACAUGAGGAUCACCCAUGUCACUCAGGACCGGGCACGGAAUUU
apparent Kd [1]: 9.98 nM
apparent Kd [2]: 11.4 nM

UCGUUGAAGUCGGCCGCCACUGAACUCAUGUUCAACAUGAGGAUCACCCAUGUACCUUAUUUUAACAGGACCGGGACUUUGACGA
apparent Kd [1]: 167 nM
apparent Kd [2]: 156 nM

CGCGCGACAUGAGGAUCACCCAUGUUCCCUCGAGGACCGGUACGGCCGCCACUCGAGGACAUGAGCAUCAGCCAUGUACCGGUCA
apparent Kd [3]: 51.6 nM
apparent Kd [4]: 131 nM

AGCCACUCGAACAUGGGUGACGAGUGGCAACGAGGACCGGUACGGCCGCCACUCGAAUAAACAUGAGGAUCACCCAUGUACAAAU
apparent Kd [3]: 292 nM
apparent Kd [4]: 214 nM

AGAGUCUAGUCGGCCGCCACUCAUGUCCAAUGGACAUGAGGAUCACCCAUGUACCGAAGGUACAUGAGGACCGGGACUGGACUCA
apparent Kd [3]: 153 nM
apparent Kd [4]: 11.7 nM

CCUCAAUAGACGGCCGCCACUGAAACAUGAGGAUACAUGAGGAUCACCCAUGUGGGUGUGUUACGCAGGACCGGGUCAAGACCCG
apparent Kd [3]: 207 nM
apparent Kd [4]: 336 nM

GUUAUUAGAAAACUAAUAACAGUGGGUGAACGAGGACCGGUACGGCCGCCACUCGGACAUGAGGAUCACCCAUGUCCAUGUGAAA
apparent Kd [1]: 15.4 nM
apparent Kd [2]: 32.7 nM

GGCAAAAGGUCGGCCGCCACUGUAGGAUGUGUUCUUUCACAUGAGGAUCACCCAUGUUGUUAUUAUAGGACCGGGAUUUUAGGAC
apparent Kd [1]: 21.8 nM
apparent Kd [2]: 21.1 nM

AAUACCGGAUCGGCCGCCACUGGUUGGCCCUGUGUACAUGAGGAUCACCCAUGUCCAUCCCAGACCAGGACCGGGAUCUUUGUGU
apparent Kd [3]: 15.8 nM
apparent Kd [4]: 10.4 nM

UAACAUGAGGAUCACCCAUGUUUAGAAGAACGAGGACCGGUACGGCCGCCACUCGAAAAGUGGAAGAAAAGAGGGAUAGAAUGAU
apparent Kd [3]: 12.2 nM
apparent Kd [4]: 12.6 nM

GGUGGACUUUCGGCCGCCACUGAGAGAGUCGUGUGAACAUGAGGAUCACCCAUGUAAUAUAUAUACAGGACCGGGAGGGUUGUCC
apparent Kd [1]: 15.9 nM
apparent Kd [2]: 15.9 nM

UAAUGCAGGUCGGCCGCCACUACACACAUGAGGAUCACCCAUGUAGUUACUGGGUGAAGUGGCAGUAGGACCGGGACCUGCAUAC
apparent Kd [3]: 372 nM
apparent Kd [4]: 470 nM

GGCUAUACUACGGCCGCCACUGAACAUGAGGAUCACCCAUGUAAUGUUCAGAUUUUUUUUUUUUACAGGACCGGGUAGAAUUGCC
apparent Kd [3]: 195 nM
apparent Kd [4]: 104 nM

GGGUGGUAGGCGGCCGCCACUGAUUUUCAUUCCUGGAUGACAUGAGGAUCACCCAUGUUUACGGGCAGGACCGGGCCUGCUGUGG
apparent Kd [3]: 57.3 nM
apparent Kd [4]: 46.5 nM

AGAAUAUAGUCGGCCGCCACUCUACAUACAUGAGGAUCACCCAUGUUUACAUAGUGAAUAUACAUGAGGACCGGGACAUAGGCAU
apparent Kd [3]: 21.8 nM
apparent Kd [4]: 13.4 nM

CACGAAAGAUCGGCCGCCACUCAUGUUUCUUACAUGAGGAUCACCCAUGUAUUUUCUUUCUUUUAGAGGACCGGGAUUGAGCGUG
apparent Kd [3]: 155 nM
apparent Kd [4]: 29.8 nM
